Assay results published in ChEMBL document CHEMBL1145382, “Novel ergopeptides as dual ligands for adenosine and dopamine receptors” (J Med Chem, 2007).
Activity calls are given as the source filed them. No cut-off for these calls is given here.

The molecules below were run against T1, Adenosine receptor A1 (Homo sapiens) (UniProt P30542) (assay: Displacement of [3H]R-PIA from adenosine A1 receptor in lamb striatum membrane at 50 uM after 1 hr). Settings: Ovis aries, target entry is the homologue from another species.
T1 sequence (whole entry): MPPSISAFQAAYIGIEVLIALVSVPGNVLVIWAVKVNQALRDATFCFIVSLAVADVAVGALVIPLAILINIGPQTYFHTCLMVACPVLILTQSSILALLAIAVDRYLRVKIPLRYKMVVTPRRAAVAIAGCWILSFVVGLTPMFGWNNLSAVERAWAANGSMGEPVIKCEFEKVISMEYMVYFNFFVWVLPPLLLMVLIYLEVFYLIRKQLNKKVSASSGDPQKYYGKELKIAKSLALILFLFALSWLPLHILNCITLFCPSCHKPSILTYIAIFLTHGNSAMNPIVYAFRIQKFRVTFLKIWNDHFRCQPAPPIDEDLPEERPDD
Format: cell membranes
In short: (§1)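 Single-concentration screen at 50 µM ergopeptide on lamb striatal membranes (0.5 mg protein/mL), 22 °C, 50 mM Tris-HCl pH 7.4. Radioligands: [3H]SCH 23390 1.2 nM (D1), [3H]YM 09151-2 0.9 nM (D2), [3H]R-PIA 2.2 nM (A1, with MgCl2 and ADA), [3H]CGS 21680 20.1 nM (A2A, with MgCl2 and ADA). Specific binding displaced, after filtration and scintillation counting.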
`CN1C[C@H](C(=O)N[C@@H](CCC2CCCCC2)C(=O)N[C@@H](Cc2ccc(F)cc2)C(=O)N2CCC[C@H]2C(N)=O)C=C2c3cccc4[nH]cc(c34)C[C@H]21` was tested, and the Activity was < 40%. In the case of `CC(C)[C@H](NC(=O)[C@H](CCC1CCCCC1)NC(=O)[C@@H]1C=C2c3cccc4[nH]cc(c34)C[C@H]2N(C)C1)C(=O)N1CCC[C@H]1C(N)=O`, the Activity is reported as < 40%.

The molecules below were run against T2, Adenosine receptor A2a (Homo sapiens, UniProt P29274) (assay: Agonist activity at adenosine A2A receptor in SH-SY5Y cells assessed as CGS-induced intracellular cAMP production at 50 uM). Settings: not given.
T2 sequence (P29274 whole entry): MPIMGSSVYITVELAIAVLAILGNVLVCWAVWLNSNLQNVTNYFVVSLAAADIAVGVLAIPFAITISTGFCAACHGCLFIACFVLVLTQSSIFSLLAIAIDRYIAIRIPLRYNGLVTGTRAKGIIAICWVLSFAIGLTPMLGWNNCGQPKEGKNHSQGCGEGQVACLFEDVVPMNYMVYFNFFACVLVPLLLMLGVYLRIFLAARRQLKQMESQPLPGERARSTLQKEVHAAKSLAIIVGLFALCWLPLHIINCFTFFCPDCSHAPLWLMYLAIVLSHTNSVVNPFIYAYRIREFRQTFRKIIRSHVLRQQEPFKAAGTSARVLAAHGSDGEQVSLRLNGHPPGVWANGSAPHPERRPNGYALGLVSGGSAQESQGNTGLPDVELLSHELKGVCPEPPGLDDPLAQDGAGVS
Format: functional, cell-based
In short: (§2)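 SH-SY5Y neuroblastoma cells, endogenous A2AR, stably carrying human D2LR. Serum-starved 12-16 h, in HBSS with 50 µM zardaverine for 10 min, then 50 µM ergopeptide, alone or with the A2AR agonist CGS. 35 min total incubation. cAMP by competitive enzyme immunoassay. Three to six determinations, Student's t test.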
`CN1C[C@H](C(=O)N[C@@H](CCC2CCCCC2)C(=O)N[C@@H](Cc2ccc(F)cc2)C(=O)N2CCC[C@H]2C(N)=O)C=C2c3cccc4[nH]cc(c34)C[C@H]21` was tested, and the Activity was “inactive”. In the case of `CC(C)[C@H](NC(=O)[C@H](CCC1CCCCC1)NC(=O)[C@@H]1C=C2c3cccc4[nH]cc(c34)C[C@H]2N(C)C1)C(=O)N1CCC[C@H]1C(N)=O`, the Activity is reported as “inactive”.

These molecules were tested against D(2) dopamine receptor (Homo sapiens) (UniProt P14416) (assay: Agonist activity at dopamine D2 receptor in SH-SY5Y cells assessed as inhibition of forskolin-activated intracellular cAMP production at 50 uM). Settings: not given.
Sequence of D(2) dopamine receptor (Homo sapiens) (P14416 whole entry): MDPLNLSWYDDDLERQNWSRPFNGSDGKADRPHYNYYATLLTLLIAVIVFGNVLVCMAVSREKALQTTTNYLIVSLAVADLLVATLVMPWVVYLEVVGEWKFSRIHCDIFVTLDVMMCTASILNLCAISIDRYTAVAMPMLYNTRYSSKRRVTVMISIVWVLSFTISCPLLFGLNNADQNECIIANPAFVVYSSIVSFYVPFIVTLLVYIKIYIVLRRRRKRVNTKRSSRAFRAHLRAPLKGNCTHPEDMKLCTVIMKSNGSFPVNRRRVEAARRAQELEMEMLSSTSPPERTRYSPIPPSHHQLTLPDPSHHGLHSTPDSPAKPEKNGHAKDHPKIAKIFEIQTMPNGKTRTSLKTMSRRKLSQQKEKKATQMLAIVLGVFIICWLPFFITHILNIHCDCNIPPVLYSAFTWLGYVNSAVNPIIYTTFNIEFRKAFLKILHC
Format: functional, cell-based
In short: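 SH-SY5Y cells expressing human D2LR, preincubated 5-10 min at 22 °C with 5 µM ZM to block A2AR. Then 50 µM zardaverine, 10 µM forskolin, and 50 µM ergopeptide, with or without 150 nM quinpirole or 50 µM raclopride. 35 min total. cAMP by enzyme immunoassay. Three to six determinations, t test.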
With `CN1C[C@H](C(=O)N[C@@H](CCC2CCCCC2)C(=O)N[C@@H](Cc2ccc(F)cc2)C(=O)N2CCC[C@H]2C(N)=O)C=C2c3cccc4[nH]cc(c34)C[C@H]21` the Activity was “Active”. With `CC(C)[C@H](NC(=O)[C@H](CCC1CCCCC1)NC(=O)[C@@H]1C=C2c3cccc4[nH]cc(c34)C[C@H]2N(C)C1)C(=O)N1CCC[C@H]1C(N)=O` the Activity was “Active”.

These molecules were tested against D(1A) dopamine receptor (Homo sapiens) (UniProt P21728) (assay: Displacement of [3H]SCH 23390 from dopamine D1 receptor in lamb striatum membrane at 50 uM after 1 hr). Settings: Ovis aries, target entry is the homologue from another species.
Sequence of D(1A) dopamine receptor (Homo sapiens) (P21728 whole entry): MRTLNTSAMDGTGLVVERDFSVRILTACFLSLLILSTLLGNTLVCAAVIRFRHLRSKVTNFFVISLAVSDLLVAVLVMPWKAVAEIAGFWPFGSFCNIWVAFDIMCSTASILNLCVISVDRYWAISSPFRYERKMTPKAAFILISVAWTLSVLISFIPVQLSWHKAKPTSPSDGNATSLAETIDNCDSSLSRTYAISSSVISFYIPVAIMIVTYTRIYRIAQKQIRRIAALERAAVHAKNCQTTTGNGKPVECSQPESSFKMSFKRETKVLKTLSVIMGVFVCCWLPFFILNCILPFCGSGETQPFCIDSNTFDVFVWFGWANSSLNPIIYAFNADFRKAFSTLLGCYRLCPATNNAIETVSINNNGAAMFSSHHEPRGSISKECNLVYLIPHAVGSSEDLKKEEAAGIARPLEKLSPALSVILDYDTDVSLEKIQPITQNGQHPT
Format: cell membranes
In short: as §1
In the case of `CN1C[C@H](C(=O)N[C@@H](CCC2CCCCC2)C(=O)N[C@@H](Cc2ccc(F)cc2)C(=O)N2CCC[C@H]2C(N)=O)C=C2c3cccc4[nH]cc(c34)C[C@H]21`, the Activity is reported as < 40%. `CC(C)[C@H](NC(=O)[C@H](CCC1CCCCC1)NC(=O)[C@@H]1C=C2c3cccc4[nH]cc(c34)C[C@H]2N(C)C1)C(=O)N1CCC[C@H]1C(N)=O` was tested, and the Activity was < 40%.

What follows are molecules tested against T2, Adenosine receptor A2a (assay: Displacement of [3H]CGS 21680 from adenosine A2A receptor in lamb striatum membrane at 50 uM after 2 hrs). Settings: Ovis aries, target entry is the homologue from another species.
Format: cell membranes
In short: as §1
With `CN1C[C@H](C(=O)N[C@@H](CCC2CCCCC2)C(=O)N[C@@H](Cc2ccc(F)cc2)C(=O)N2CCC[C@H]2C(N)=O)C=C2c3cccc4[nH]cc(c34)C[C@H]21` the Activity was < 40%. `CC(C)[C@H](NC(=O)[C@H](CCC1CCCCC1)NC(=O)[C@@H]1C=C2c3cccc4[nH]cc(c34)C[C@H]2N(C)C1)C(=O)N1CCC[C@H]1C(N)=O` was tested, and the Activity was < 40%.

What follows are molecules tested against D(2) dopamine receptor (Homo sapiens) (UniProt P14416) (assay: Displacement of [3H]YM 09151-2 from dopamine D2 receptor in lamb striatum membrane at 50 uM after 2 hrs). Settings: Ovis aries, target entry is the homologue from another species.
Format: cell membranes
In short: as §1
For `CN1C[C@H](C(=O)N[C@@H](CCC2CCCCC2)C(=O)N[C@@H](Cc2ccc(F)cc2)C(=O)N2CCC[C@H]2C(N)=O)C=C2c3cccc4[nH]cc(c34)C[C@H]21`, the Activity was < 40%. `CC(C)[C@H](NC(=O)[C@H](CCC1CCCCC1)NC(=O)[C@@H]1C=C2c3cccc4[nH]cc(c34)C[C@H]2N(C)C1)C(=O)N1CCC[C@H]1C(N)=O` was tested, and the Activity was < 40%.

The molecules below were run against D(1A) dopamine receptor (Homo sapiens) (UniProt P21728) (assay: Antagonist activity at dopamine D1 receptor transfected in mouse L(tk-) cells assessed as inhibition of SKF-induced stimulation of forskolin-induced cAMP levels). Settings: not given.
Format: functional, cell-based
In short: (§3)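 Mouse Ltk- fibroblasts cotransfected with human A1R and D1R, serum-starved 12-16 h. In HBSS with 50 µM zardaverine, then 50 µM ergopeptide, with or without 20 nM SKF or 50 µM SCH. 35 min total incubation. cAMP by competitive enzyme immunoassay. Three to six determinations, t test.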
`CN1C[C@H](C(=O)N[C@@H](CCC2CCCCC2)C(=O)N[C@@H](Cc2ccc(F)cc2)C(=O)N2CCC[C@H]2C(N)=O)C=C2c3cccc4[nH]cc(c34)C[C@H]21` was tested, and the Activity was “inactive”. In the case of `CC(C)[C@H](NC(=O)[C@H](CCC1CCCCC1)NC(=O)[C@@H]1C=C2c3cccc4[nH]cc(c34)C[C@H]2N(C)C1)C(=O)N1CCC[C@H]1C(N)=O`, the Activity is reported as “inactive”.

Each molecule was assayed against T1, Adenosine receptor A1 (Homo sapiens) (assay: Agonist activity at adenosine A1 receptor transfected in mouse L(tk-) cells assessed as decrease in forskolin-induced cAMP levels). Settings: not given.
Format: functional, cell-based
In short: (§4)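 Mouse Ltk- fibroblasts cotransfected with human A1R and D1R, preincubated 5-10 min at 22 °C with 50 µM SCH to block D1R. Then 50 µM zardaverine, 10 µM forskolin, and 50 µM ergopeptide, with or without 20 nM R-PIA or 50 µM DPCPX. 35 min total. cAMP by enzyme immunoassay. Three to six determinations.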
`CN1C[C@H](C(=O)N[C@@H](CCC2CCCCC2)C(=O)N[C@@H](Cc2ccc(F)cc2)C(=O)N2CCC[C@H]2C(N)=O)C=C2c3cccc4[nH]cc(c34)C[C@H]21` was tested, and the Activity was “inactive”. With `CC(C)[C@H](NC(=O)[C@H](CCC1CCCCC1)NC(=O)[C@@H]1C=C2c3cccc4[nH]cc(c34)C[C@H]2N(C)C1)C(=O)N1CCC[C@H]1C(N)=O` the Activity was “inactive”.

The molecules below were run against T2, Adenosine receptor A2a (assay: Antagonist activity at adenosine A2A receptor in SH-SY5Y cells assessed as CGS-induced intracellular cAMP production at 50 uM). Settings: not given.
Format: functional, cell-based
In short: as §2
With `CC(C)[C@H](NC(=O)[C@H](CCC1CCCCC1)NC(=O)[C@@H]1C=C2c3cccc4[nH]cc(c34)C[C@H]2N(C)C1)C(=O)N1CCC[C@H]1C(N)=O` the Activity was “Active”.

What follows are molecules tested against T2, Adenosine receptor A2a (assay: Displacement of [3H]CGS 21680 from adenosine A2A receptor in lamb striatum membrane after 2 hrs). Settings: target entry is the homologue from another species.
Format: cell membranes, Ovis aries
In short: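 Lamb striatal membranes (0.5 mg protein/mL), 22 °C, 50 mM Tris-HCl pH 7.4, with increasing ergopeptide concentrations. Conditions per receptor: D1 1.2 nM [3H]SCH 23390, 1 mM dopamine nonspecific. D2 0.9 nM [3H]YM 09151-2, 100 µM raclopride nonspecific. A1 2.2 nM [3H]R-PIA, 10 mM MgCl2, 0.2 U/mL ADA, 50 µM R-PIA nonspecific. A2A 20.1 nM [3H]CGS 21680, 10 mM MgCl2, 2 U/mL ADA, 1 mM CGS 21680 nonspecific. Filtration, scintillation counting. KD by nonlinear one- or two-site fit. Three to six determinations.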
`CN1C[C@H](C(=O)N[C@@H](CCC2CCCCC2)C(=O)N[C@@H](Cc2ccc(F)cc2)C(=O)N2CCC[C@H]2C(N)=O)C=C2c3cccc4[nH]cc(c34)C[C@H]21` showed a Kd of 33 µM.

Each molecule was assayed against D(1A) dopamine receptor (Homo sapiens) (UniProt P21728) (assay: Agonist activity at dopamine D1 receptor transfected in mouse L(tk-) cells assessed as stimulation of cAMP levels). Settings: not given.
Format: functional, cell-based
In short: as §3
For `CN1C[C@H](C(=O)N[C@@H](CCC2CCCCC2)C(=O)N[C@@H](Cc2ccc(F)cc2)C(=O)N2CCC[C@H]2C(N)=O)C=C2c3cccc4[nH]cc(c34)C[C@H]21`, the Activity was “Active”. `CC(C)[C@H](NC(=O)[C@H](CCC1CCCCC1)NC(=O)[C@@H]1C=C2c3cccc4[nH]cc(c34)C[C@H]2N(C)C1)C(=O)N1CCC[C@H]1C(N)=O` was tested, and the Activity was “Active”.

Each molecule was assayed against T1, Adenosine receptor A1 (Homo sapiens) (assay: Antagonist activity at adenosine A1 receptor transfected in mouse L(tk-) cells assessed as inhibition of R-PIA-induced decrease in forskolin-induced cAMP levels). Settings: not given.
Format: functional, cell-based
In short: as §4
`CN1C[C@H](C(=O)N[C@@H](CCC2CCCCC2)C(=O)N[C@@H](Cc2ccc(F)cc2)C(=O)N2CCC[C@H]2C(N)=O)C=C2c3cccc4[nH]cc(c34)C[C@H]21` was tested, and the Activity was “Active”. With `CC(C)[C@H](NC(=O)[C@H](CCC1CCCCC1)NC(=O)[C@@H]1C=C2c3cccc4[nH]cc(c34)C[C@H]2N(C)C1)C(=O)N1CCC[C@H]1C(N)=O` the Activity was “Active”.
